Measured values: ChEMBL document CHEMBL1240327, “Small molecules enhance autophagy and reduce toxicity in Huntington's disease models” (Nat Chem Biol, 2007)
Calls of active or inactive are those of the source. The rule behind the calls is not given here.

How the values were obtained:
Drosophila melanogaster [1] = test: Neuroprotective activity in Drosophila melanogaster Huntington's disease model harboring huntington protein mutant assessed as protection against neurodegeneration at 100 uM; format: functional, organism-based
HeLa [2] = test: Increase in MAP1LC3 level in bafilomycin A1-treated human HeLa cells at 47 uM treated fro 24 hrs before bafilomycin A1 challenge by immunoblotting analysis; format: functional, cell-based
Method in brief: (§1)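 HeLa cells stably expressing EGFP-LC3 were pretreated with compound for 24 h, then given 200 nM bafilomycin A1 for 4 h. EGFP-LC3-II was measured by anti-EGFP immunoblot with densitometry relative to actin, from three independent experiments.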

[3] = molecular target: Huntingtin (Homo sapiens) (UniProt P42858); test: Inhibition of EGFP-tagged huntingtin aggregation expressed in african green monkey COS7 cells at 47 uM after 24 hrs by […] in presence of 0.2 uM rapamycin; format: cell-based; settings: COS-7
HeLa [4] = test: Inhibition of proteasome activity in human HeLa cells assessed as induction of ubiquitinG76V-EGFP reporter level at 47 uM after 24 hrs by immunoblotting
[5] = molecular target: Huntingtin (Homo sapiens) (UniProt P42858); test: Inhibition of EGFP-tagged huntingtin aggregation expressed in african green monkey COS7 cells at 47 uM after 48 hrs by […]; format: cell-based; settings: COS-7
[6] = molecular target: Serine/threonine-protein kinase mTOR (Homo sapiens) (UniProt P42345); test: Inhibition of mTOR phosphorylation expressed in african green monkey COS7 cells at 47 uM by Western blot analysis; format: cell-based; settings: COS-7
[7] = molecular target: Huntingtin (Homo sapiens) (UniProt P42858); test: Inhibition of EGFP-tagged huntingtin expressed in african green monkey COS7 cells assessed as protection against protein-induced cell death at 47 uM after 48 hrs by Western blot analysis; format: cell-based; settings: COS-7
Saccharomyces paradoxus = test: Enhancement of rapamycin-mediated cytostatic effect in Saccharomyces paradoxus after 48 to 96 hrs; format: functional
[8] = molecular target: Huntingtin (Mus musculus) (UniProt P42859); test: Inhibition of EGFP-tagged huntingtin aggregation in MEF harboring Atg5 gene at 47 uM after 48 hrs by Western blot analysis
Chain of Huntingtin (Mus musculus) (P42859 whole entry): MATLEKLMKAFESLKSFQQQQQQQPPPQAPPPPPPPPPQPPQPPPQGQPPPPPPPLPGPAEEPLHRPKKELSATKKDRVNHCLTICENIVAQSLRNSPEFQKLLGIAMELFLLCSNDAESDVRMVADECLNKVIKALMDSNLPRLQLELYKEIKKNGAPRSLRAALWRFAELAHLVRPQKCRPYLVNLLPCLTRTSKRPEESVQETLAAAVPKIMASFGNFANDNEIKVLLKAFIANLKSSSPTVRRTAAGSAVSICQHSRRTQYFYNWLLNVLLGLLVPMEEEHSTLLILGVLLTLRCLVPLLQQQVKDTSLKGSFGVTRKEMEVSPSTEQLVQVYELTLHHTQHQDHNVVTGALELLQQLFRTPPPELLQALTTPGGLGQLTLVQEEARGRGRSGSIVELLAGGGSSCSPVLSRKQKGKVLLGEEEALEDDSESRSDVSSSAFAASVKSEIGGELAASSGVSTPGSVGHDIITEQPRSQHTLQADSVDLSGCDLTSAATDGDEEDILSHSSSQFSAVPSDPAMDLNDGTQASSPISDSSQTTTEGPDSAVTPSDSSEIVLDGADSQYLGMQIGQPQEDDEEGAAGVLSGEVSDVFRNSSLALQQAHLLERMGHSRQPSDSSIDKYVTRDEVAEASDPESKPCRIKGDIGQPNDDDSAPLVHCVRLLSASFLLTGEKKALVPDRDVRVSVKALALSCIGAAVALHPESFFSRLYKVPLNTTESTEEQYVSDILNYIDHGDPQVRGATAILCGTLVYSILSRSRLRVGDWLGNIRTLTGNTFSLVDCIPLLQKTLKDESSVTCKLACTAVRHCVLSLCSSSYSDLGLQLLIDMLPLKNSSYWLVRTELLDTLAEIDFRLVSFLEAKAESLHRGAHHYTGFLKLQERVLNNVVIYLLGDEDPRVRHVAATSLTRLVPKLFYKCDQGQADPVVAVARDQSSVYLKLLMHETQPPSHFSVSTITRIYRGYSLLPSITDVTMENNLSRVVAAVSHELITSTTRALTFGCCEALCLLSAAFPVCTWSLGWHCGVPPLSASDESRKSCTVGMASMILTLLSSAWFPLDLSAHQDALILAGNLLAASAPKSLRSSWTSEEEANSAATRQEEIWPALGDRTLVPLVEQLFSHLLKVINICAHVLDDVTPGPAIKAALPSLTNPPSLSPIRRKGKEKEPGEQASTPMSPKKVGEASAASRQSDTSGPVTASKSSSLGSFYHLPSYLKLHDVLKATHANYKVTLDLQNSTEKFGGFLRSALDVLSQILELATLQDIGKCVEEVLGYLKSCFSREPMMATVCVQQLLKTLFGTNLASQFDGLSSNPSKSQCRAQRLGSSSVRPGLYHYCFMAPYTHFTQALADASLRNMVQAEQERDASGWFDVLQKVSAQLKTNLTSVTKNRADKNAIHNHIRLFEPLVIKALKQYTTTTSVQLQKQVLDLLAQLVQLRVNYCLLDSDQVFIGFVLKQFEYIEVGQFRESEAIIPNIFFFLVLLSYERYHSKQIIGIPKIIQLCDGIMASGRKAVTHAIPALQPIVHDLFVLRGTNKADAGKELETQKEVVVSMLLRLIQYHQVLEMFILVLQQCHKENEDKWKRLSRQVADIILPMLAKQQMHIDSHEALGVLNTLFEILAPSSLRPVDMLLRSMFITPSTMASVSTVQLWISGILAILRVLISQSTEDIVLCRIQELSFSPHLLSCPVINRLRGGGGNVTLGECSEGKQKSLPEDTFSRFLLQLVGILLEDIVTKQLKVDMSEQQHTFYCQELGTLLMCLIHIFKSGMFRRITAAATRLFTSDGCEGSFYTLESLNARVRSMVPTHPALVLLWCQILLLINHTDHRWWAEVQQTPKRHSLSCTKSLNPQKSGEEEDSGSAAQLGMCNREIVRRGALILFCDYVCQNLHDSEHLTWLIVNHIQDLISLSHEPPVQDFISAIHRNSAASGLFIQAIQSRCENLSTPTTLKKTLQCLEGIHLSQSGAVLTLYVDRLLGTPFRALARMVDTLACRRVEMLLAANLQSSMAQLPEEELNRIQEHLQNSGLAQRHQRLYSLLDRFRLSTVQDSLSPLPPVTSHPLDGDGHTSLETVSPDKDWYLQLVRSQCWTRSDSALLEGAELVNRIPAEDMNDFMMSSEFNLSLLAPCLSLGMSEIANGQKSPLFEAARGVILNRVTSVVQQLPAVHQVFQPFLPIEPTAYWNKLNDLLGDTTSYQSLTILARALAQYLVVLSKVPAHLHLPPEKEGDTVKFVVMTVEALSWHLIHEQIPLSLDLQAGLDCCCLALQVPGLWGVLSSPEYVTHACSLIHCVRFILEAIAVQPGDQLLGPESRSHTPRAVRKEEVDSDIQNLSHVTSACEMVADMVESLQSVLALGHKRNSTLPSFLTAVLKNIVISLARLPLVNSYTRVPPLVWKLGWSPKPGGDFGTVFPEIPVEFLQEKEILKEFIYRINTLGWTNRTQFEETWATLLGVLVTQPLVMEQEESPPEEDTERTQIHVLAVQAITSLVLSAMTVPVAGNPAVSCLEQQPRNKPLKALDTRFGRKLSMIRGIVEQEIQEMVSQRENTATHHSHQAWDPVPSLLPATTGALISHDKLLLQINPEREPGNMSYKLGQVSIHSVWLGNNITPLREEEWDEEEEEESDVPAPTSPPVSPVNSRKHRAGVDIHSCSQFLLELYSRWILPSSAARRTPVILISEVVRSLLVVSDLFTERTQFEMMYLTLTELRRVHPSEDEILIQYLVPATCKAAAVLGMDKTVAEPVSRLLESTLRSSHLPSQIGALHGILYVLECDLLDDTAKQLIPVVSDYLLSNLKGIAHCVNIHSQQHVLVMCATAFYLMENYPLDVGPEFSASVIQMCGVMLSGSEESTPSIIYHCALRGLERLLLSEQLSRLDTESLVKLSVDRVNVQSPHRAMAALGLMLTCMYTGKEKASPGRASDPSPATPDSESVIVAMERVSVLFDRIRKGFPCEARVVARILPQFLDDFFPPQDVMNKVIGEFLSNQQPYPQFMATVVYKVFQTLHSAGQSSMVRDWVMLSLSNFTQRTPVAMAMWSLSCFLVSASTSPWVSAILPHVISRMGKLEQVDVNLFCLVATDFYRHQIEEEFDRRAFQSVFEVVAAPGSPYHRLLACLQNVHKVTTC

[9] = Cytotoxicity against african green monkey COS7 cells at 47 uM after 24 hrs by FACS analysis; format: cell-based; settings: chlorocebus aethiops, cos-7, 24 h
Saccharomyces cerevisiae [10] = test: Enhancement of rapamycin-mediated cytostatic effect in yeast RM11-1a after 48 to 96 hrs; format: functional
HeLa [11] = test: Induction of autophagy in human HeLa cells harboring MAP1LC3 gene at 47 uM after 24 hrs by DAPI staining-based fluorescence microscopy; format: functional, cell-based
Method in brief: (§2)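 Stable EGFP-LC3 HeLa cells treated 24 h. EGFP-positive autophagic vesicles were imaged by confocal microscopy with DAPI nuclear counterstain.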

COS-7 [12] = test: Effect on ATg6 level in african green monkey COS7 cells at 47 uM after 24 hrs by immunoblotting; format: functional, cell-based; settings: Chlorocebus aethiops
PC-12 [13] = test: Enhancement of autophagy in rat PC12 cells assessed as decrease in alpha-synuclein A53T mutant level at 43 uM by immunoblotting; format: functional, cell-based
Method in brief: (§3)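 Stable PC12 line with doxycycline-inducible HA-tagged A53T α-synuclein; induced with 1 μg/ml doxycycline for 48 h, then doxycycline removed. Compounds added during the 24 h switch-off period, from 5 mg ml⁻¹ DMSO stock diluted 1:20000, 1:4000 or 1:400. HA immunoblot, densitometry relative to actin; control set to 100 %; three independent experiments, factorial ANOVA.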

COS-7 [14] = test: Effect on ATg7 level in african green monkey COS7 cells at 47 uM after 24 hrs by immunoblotting; format: functional, cell-based; settings: Chlorocebus aethiops
Drosophila melanogaster [15] = test: Toxicity against Drosophila melanogaster Huntington's disease model at 100 uM; format: organism-based; settings: in vivo
PC-12 [16] = test: Enhancement of rapamycin-induced clearance of alpha-synuclein A53T mutant protein in rat PC12 cells at 47 uM after 8 hrs by immunoblotting; format: functional, cell-based
Method in brief: (§4)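 Inducible PC12 A53T α-synuclein line (1 μg/ml doxycycline, 48 h, then switched off). Compound given alone or with 0.2 μM rapamycin over an 8 h switch-off period. Read-out is anti-HA immunoblot with densitometry relative to actin, n=3, control as 100 %.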

[17] = molecular target: Huntingtin (Mus musculus) (UniProt P42859); test: Inhibition of EGFP-tagged huntingtin aggregation in Atg5-deficient MEF at 47 uM after 48 hrs by Western blot analysis
COS-7 [18] = test: Effect on ATg12 level in african green monkey COS7 cells at 47 uM after 24 hrs by immunoblotting; format: functional, cell-based; settings: Chlorocebus aethiops
Saccharomyces cerevisiae [19] = test: Enhancement of 20 nM rapamycin-mediated cytostatic effect in yeast BY4742 after 48 to 96 hrs; format: functional, organism-based
PC-12 [20] = test: Enhancement of autophagy in rat PC12 cells assessed as decrease in alpha-synuclein A53T mutant level at 5 mg/ml by densitometry; format: functional, cell-based; method in brief: as §3
Saccharomyces bayanus = test: Enhancement of rapamycin-mediated cytostatic effect in Saccharomyces bayanus after 48 to 96 hrs; format: functional
PC-12 [21] = test: Enhancement of autophagy in rat PC12 cells assessed as decrease in alpha-synuclein A53T mutant level at 47 uM by immunoblotting; format: functional, cell-based; method in brief: as §3
COS-7 [22] = test: Effect on ATg5 level in african green monkey COS7 cells at 47 uM after 24 hrs by immunoblotting; format: functional, cell-based; settings: Chlorocebus aethiops
Saccharomyces mikatae = test: Enhancement of rapamycin-mediated cytostatic effect in Saccharomyces mikatae after 48 to 96 hrs; format: functional
COS-7 [23] = test: Increase in conjugated Atg12-Atg5 level in african green monkey COS7 cells at 47 uM after 24 hrs by immunoblotting; format: functional, cell-based; settings: Chlorocebus aethiops
[24] = molecular target: Serine/threonine-protein kinase mTOR (Homo sapiens) (UniProt P42345); test: Inhibition of mTOR phosphorylation expressed in african green monkey COS7 cells at 43 uM by Western blot analysis; format: cell-based; settings: COS-7
HeLa [25] = test: Induction of autophagy in human HeLa cells harboring MAP1LC3 gene at 43 uM after 24 hrs by DAPI staining-based fluorescence microscopy; format: functional, cell-based; method in brief: as §2
[26] = molecular target: Huntingtin (Homo sapiens) (UniProt P42858); test: Inhibition of EGFP-tagged huntingtin expressed in african green monkey COS7 cells assessed as protection against protein-induced cell death at 43 uM after 48 hrs […]; format: cell-based; settings: COS-7
Method in brief: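 COS-7 cells transfected 4 h with EGFP-tagged huntingtin exon 1 (74 polyQ), then treated for 48 h. About 200 EGFP-positive cells were scored by fluorescence microscopy for aggregates; DAPI-stained nuclei with apoptotic morphology were counted as dead. Triplicate, scorer blinded. Results given as odds ratios vs DMSO (set to 1) with 95 % CI by logistic regression.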

[27] = molecular target: Huntingtin (Mus musculus) (UniProt P42859); test: Inhibition of EGFP-tagged huntingtin aggregation in MEF harboring Atg5 gene at 43 uM after 48 hrs by Western blot analysis
PC-12 [28] = test: Enhancement of rapamycin-induced clearance of alpha-synuclein A53T mutant protein in rat PC12 cells at 43 uM after 8 hrs by immunoblotting; format: functional, cell-based; method in brief: as §4
COS-7 [29] = test: Effect on ATg6 level in african green monkey COS7 cells at 43 uM after 24 hrs by immunoblotting; format: functional, cell-based; settings: Chlorocebus aethiops
HeLa [30] = test: Inhibition of proteasome activity in human HeLa cells assessed as induction of ubiquitinG76V-EGFP reporter level at 43 uM after 24 hrs by immunoblotting
COS-7 [31] = test: Increase in conjugated Atg12-Atg5 level in african green monkey COS7 cells at 43 uM after 24 hrs by immunoblotting; format: functional, cell-based; settings: Chlorocebus aethiops
[32] = molecular target: Huntingtin (Mus musculus) (UniProt P42859); test: Inhibition of EGFP-tagged huntingtin aggregation in Atg5-deficient MEF at 43 uM after 48 hrs by […]
COS-7 [33] = test: Effect on ATg7 level in african green monkey COS7 cells at 43 uM after 24 hrs by immunoblotting; format: functional, cell-based; settings: Chlorocebus aethiops
[34] = molecular target: Huntingtin (Homo sapiens) (UniProt P42858); test: Inhibition of EGFP-tagged huntingtin aggregation expressed in african green monkey COS7 cells at 43 uM after 48 hrs by […]; format: cell-based; settings: COS-7
Drosophila melanogaster [35] = test: Toxicity against Drosophila melanogaster Huntington's disease model at 200 uM; format: organism-based; settings: in vivo
COS-7 [36] = test: Effect on ATg12 level in african green monkey COS7 cells at 43 uM after 24 hrs by immunoblotting; format: functional, cell-based; settings: Chlorocebus aethiops
Drosophila melanogaster [37] = test: Neuroprotective activity in Drosophila melanogaster Huntington's disease model harboring huntington protein mutant assessed as protection against neurodegeneration at 200 uM; format: functional, organism-based
[38] = Cytotoxicity against african green monkey COS7 cells at 43 uM after 24 hrs by FACS analysis; format: cell-based; settings: chlorocebus aethiops, cos-7, 24 h
COS-7 [39] = test: Effect on ATg5 level in african green monkey COS7 cells at 43 uM after 24 hrs by immunoblotting; format: functional, cell-based; settings: Chlorocebus aethiops
[40] = molecular target: Huntingtin (Homo sapiens) (UniProt P42858); test: Inhibition of EGFP-tagged huntingtin aggregation expressed in african green monkey COS7 cells at 43 uM after 24 hrs by […] in presence of 0.2 uM rapamycin; format: cell-based; settings: COS-7
HeLa [41] = test: Increase in MAP1LC3 level in bafilomycin A1-treated human HeLa cells at 43 uM treated fro 24 hrs before bafilomycin A1 challenge by immunoblotting analysis; format: functional, cell-based; method in brief: as §1
PC-12 [42] = test: Enhancement of rapamycin-induced clearance of alpha-synuclein A53T mutant protein in rat PC12 cells at 140 uM after 8 hrs by immunoblotting; format: functional, cell-based; method in brief: as §4
Saccharomyces cerevisiae [43] = test: Enhancement of tunicamycin-mediated cytostatic effect in yeast BY4742 after 48 to 96 hrs; format: functional, organism-based
Saccharomyces cerevisiae [44] = test: Enhancement of CHX-mediated cytostatic effect in yeast BY4742 after 48 to 96 hrs; format: functional, organism-based
Saccharomyces cerevisiae [45] = test: Enhancement of menadione-mediated cytostatic effect in yeast BY4742 after 48 to 96 hrs; format: functional, organism-based
[46] = molecular target: Huntingtin (Homo sapiens) (UniProt P42858); test: Inhibition of EGFP-tagged huntingtin aggregation expressed in african green monkey COS7 cells at 140 uM after 24 hrs by […] in presence of 0.2 uM rapamycin; format: cell-based; settings: COS-7
Saccharomyces cerevisiae [47] = test: Enhancement of nocodazole-mediated cytostatic effect in yeast BY4742 after 48 to 96 hrs; format: functional, organism-based
Saccharomyces cerevisiae [48] = test: Enhancement of anisomycin-mediated cytostatic effect in yeast BY4742 after 48 to 96 hrs; format: functional, organism-based

| Structure (SMILES) | Activity (Drosophila melanogaster [1]) | Activity (HeLa [2]) | inhibition (HeLa [4]) | inhibition [5] | inhibition [6] | inhibition [7] | Activity (Saccharomyces paradoxus) | inhibition [8] | Activity [9] | Activity (Saccharomyces cerevisiae [10]) | Activity (HeLa [11]) | Activity (COS-7 [12]) | Activity (PC-12 [13]) | Activity (COS-7 [14]) | inhibition [17] | EC50 (Saccharomyces cerevisiae [19]) | Activity (PC-12 [20]) | Activity (Saccharomyces bayanus) | Activity (PC-12 [21]) | Activity (Saccharomyces mikatae) | further results |
| --- | --- | --- | --- | --- | --- | --- | --- | --- | --- | --- | --- | --- | --- | --- | --- | --- | --- | --- | --- | --- | --- |
| C=CCNc1ncnc2ccc(Br)cc12 | Active | Active | inactive | Active | inactive | Active | Active | inactive | Non-toxic | Active | Active | inactive | Active | inactive | inactive | > 50 µM | Active | Active | Active | Active | inhibition [3]: Active; Activity (Drosophila melanogaster [15]): Non-toxic; Activity (PC-12 [16]): Active; Activity (COS-7 [18]): inactive; Activity (COS-7 [22]): inactive; Activity (COS-7 [23]): inactive |
| C/C(=C/C(=O)c1ccc(Cl)cc1)Nc1cccc(O)c1 | – | – | – | – | – | – | Active | inactive | – | Active | – | – | Active | – | inactive | 17.4 µM | Active | Active | Active | Active | inhibition [24]: inactive; Activity (HeLa [25]): Active; inhibition [26]: Active; inhibition [27]: Active; Activity (PC-12 [28]): Active; Activity (COS-7 [29]): inactive; inhibition (HeLa [30]): inactive; Activity (COS-7 [31]): inactive; inhibition [32]: Active; Activity (COS-7 [33]): inactive; inhibition [34]: Active; Activity (Drosophila melanogaster [35]): Non-toxic; Activity (COS-7 [36]): inactive; Activity (Drosophila melanogaster [37]): Active; Activity [38]: Non-toxic; Activity (COS-7 [39]): inactive; inhibition [40]: Active; Activity (HeLa [41]): Active |
| Nn1cnc2c(c1=O)C1(CCCC1)Cc1ccccc1-2 | Active | Active | inactive | Active | inactive | Active | Active | inactive | Non-toxic | Active | Active | inactive | Active | inactive | inactive | 4.9 µM | Active | Active | Active | Active | Activity (PC-12 [42]): Active; Activity (Saccharomyces cerevisiae [43]): Active; Activity (Saccharomyces cerevisiae [44]): Active; Activity (Saccharomyces cerevisiae [45]): Active; Activity (PC-12 [28]): Active; Activity (Drosophila melanogaster [15]): Non-toxic; inhibition [46]: Active; Activity (COS-7 [18]): inactive; Activity (Saccharomyces cerevisiae [47]): Active; Activity (Saccharomyces cerevisiae [48]): Active; Activity (COS-7 [22]): inactive; Activity (COS-7 [23]): inactive |
